Measured values pooled from the literature.
Target: Ephrin type-B receptor 6 (EPHB6, Homo sapiens, UniProt O15197)
One construct used (O15197 32-1021): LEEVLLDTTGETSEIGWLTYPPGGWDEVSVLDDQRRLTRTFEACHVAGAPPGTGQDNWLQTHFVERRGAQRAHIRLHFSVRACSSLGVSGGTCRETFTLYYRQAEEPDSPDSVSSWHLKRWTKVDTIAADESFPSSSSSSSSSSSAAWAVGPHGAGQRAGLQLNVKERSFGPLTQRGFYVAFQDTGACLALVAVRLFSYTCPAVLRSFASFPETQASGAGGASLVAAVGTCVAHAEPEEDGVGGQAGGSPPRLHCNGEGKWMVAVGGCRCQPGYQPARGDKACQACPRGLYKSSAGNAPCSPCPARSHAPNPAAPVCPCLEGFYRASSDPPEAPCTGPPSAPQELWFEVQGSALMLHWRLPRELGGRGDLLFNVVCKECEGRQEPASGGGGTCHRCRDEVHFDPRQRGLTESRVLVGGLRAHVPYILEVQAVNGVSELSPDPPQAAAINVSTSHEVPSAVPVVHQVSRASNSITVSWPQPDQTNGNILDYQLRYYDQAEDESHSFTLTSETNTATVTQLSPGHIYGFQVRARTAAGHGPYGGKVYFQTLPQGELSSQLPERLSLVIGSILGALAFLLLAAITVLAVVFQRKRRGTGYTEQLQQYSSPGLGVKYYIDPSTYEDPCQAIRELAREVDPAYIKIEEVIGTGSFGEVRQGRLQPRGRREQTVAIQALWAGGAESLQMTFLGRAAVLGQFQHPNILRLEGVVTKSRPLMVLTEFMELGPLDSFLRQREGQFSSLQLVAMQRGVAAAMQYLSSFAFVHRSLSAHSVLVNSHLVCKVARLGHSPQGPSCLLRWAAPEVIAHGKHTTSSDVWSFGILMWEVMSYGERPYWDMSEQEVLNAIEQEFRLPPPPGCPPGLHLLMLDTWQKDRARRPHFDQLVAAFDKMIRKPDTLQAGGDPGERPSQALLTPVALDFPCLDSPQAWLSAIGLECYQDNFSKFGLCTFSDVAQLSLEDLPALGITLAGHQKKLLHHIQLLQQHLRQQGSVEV

SMILES	read-out	method	tested at	remaining binding [%]
C=CC(=O)N1CCC(C(=O)NCC(=O)N2CCN(c3nc(-c4cnc(N)nc4C(F)F)nc(N4CCOCC4)n3)CC2)CC1	binding	competition with immobilised ligand	1 µM	65
O=C(c1ccc(Nc2ncc(Cl)c(-c3cc4ccccc4s3)n2)cc1)N1CCC(N2CCCC2)CC1	binding	competition with immobilised ligand	1 µM	3.9
FC(F)(F)Oc1cccc(-c2cnc3ccc(-c4ccncc4)nn23)c1	cell-free assay	competition with immobilised ligand	5 µM	9.3
O=C(c1ccc(Nc2ncc(Cl)c(-c3ccc(Cl)s3)n2)cc1)N1CCC(N2CCCC2)CC1	binding	competition with immobilised ligand	1 µM	0
C[C@H]1CCN(c2nccc(-c3cnn4ncccc34)n2)C1	binding		1 µM	85
O=C(Nc1c[nH]nc1C(=O)NC1CCNCC1)c1cc(F)cc(F)c1	binding	competition with immobilised ligand	1 µM	100
CNC(=O)c1ccc(Nc2ncc(C(F)(F)F)c(NCc3nccnc3N(C)S(C)(=O)=O)n2)cc1	cell-free assay	competition with immobilised ligand	0.1 µM	100
Cc1cnn2ncc(-c3ccnc(N(C)C)n3)c2c1	binding		1 µM	80
COc1ncc2cc3ccccc3nc2c1C#N	cell-free assay	competition with immobilised ligand	5 µM	73
CN(C)c1nccc(-c2cnc3ncccn23)n1	binding		1 µM	45
C[C@@]1(Cc2ccc(C#N)cc2)C(=O)N(c2cc(Cl)cc(Cl)c2)c2ncc(C(=O)NC3(c4nc(C5CCC5)no4)CC3)n21	cell-free assay	competition with immobilised ligand	1 µM	100
N[C@@H]1CCN(c2nccc(-c3cnn4ncccc34)n2)C1	binding		1 µM	52
Cc1c[nH]c2nccc(Oc3c(F)cc(Nc4cc(Cl)nc(N)n4)cc3F)c12	cell-free assay	competition with immobilised ligand	0.1 µM	96
CNC(=O)[C@@H]1CC[C@@H](n2c(-c3ccc4cnccc4c3)nc3ccc(C(=O)NCc4cccc(C(N)=O)c4)cc32)C1	binding	competition with immobilised ligand	1 µM	100
CN(CCCC(F)(F)F)c1nccc(-c2cnn3ncccc23)n1	binding		1 µM	100
COc1cnc(Nc2cccc(S(N)(=O)=O)c2)nc1N1CCN(c2ccccc2)CC1	binding	competition with immobilised ligand	1 µM	95
O=C(Nc1cccnn1)N1CC(C/C=C/c2cncc(Oc3ccc(C(F)(F)F)cn3)n2)C1	cell-free assay	competition with immobilised ligand	1 µM	87
COc1ccnn2ncc(-c3ccnc(N(C)C)n3)c12	binding		1 µM	27
O=C(Nc1cccnn1)N1CCC(=Cc2cccc(Oc3ccc(C(F)(F)F)cn3)c2)CC1	cell-free assay	competition with immobilised ligand	1 µM	100
CN(C)c1ncc(F)c(-c2cnn3ncccc23)n1	binding		1 µM	77
Cc1cnc(Nc2ccc(C(=O)N3CCC(N4CCCC4)CC3)cc2)nc1-c1cc2ccccc2s1	binding	competition with immobilised ligand	1 µM	3.3
CS(=O)(=O)N1CCCC(NC(=O)[C@H](CCC2CCCCC2)NC(=O)c2ccc(CNC(=O)c3cnc4ccccn34)cc2)C1 (stereo partly shown)	cell-free assay	competition with immobilised ligand	0.1 µM	98
